Where a SMILES comes first, the peptide text is derived from it. [ ]: non-standard residue; d: D form. The star is where a group is joined. Dolaproine = CO[C@@H]([C@@H]1CCCN1)[C@@H](C)C(=O)O; Dil = CC[C@H](C)[C@H](NC)[C@@H](CC(=O)O)OC; Doe = c1ccc(C[C@H](N*)c2nccs2)cc1; Aib = CC(C)(N)C(=O)O

One data set concerns the target CYP3A4 (Homo sapiens, UniProt P08684). The data set is described as follows: Drug-drug interaction substudy with multiple-dose fluconazole. The note with it: PF-06647020 co-administered with multiple-dose fluconazole, 11 patients. The data set is classed as in vivo. Summed up: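 Single-dose test ADC was given alone in cycle 1 (reference) and co-administered with multiple-dose fluconazole in cycle 2 (test). Unconjugated payload exposure was measured as dose-normalized AUCinf and Cmax from noncompartmental analysis. Results were expressed as ratios of adjusted geometric means with 90% confidence intervals.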

Data set [1] in a line: Clinical pharmacokinetics. The note with it: 0.2 to 3.7 mg/kg every 3 weeks dose levels of PF-06647020. The data set is classed as in vivo, human.

Chain of CYP3A4 (P08684 whole entry): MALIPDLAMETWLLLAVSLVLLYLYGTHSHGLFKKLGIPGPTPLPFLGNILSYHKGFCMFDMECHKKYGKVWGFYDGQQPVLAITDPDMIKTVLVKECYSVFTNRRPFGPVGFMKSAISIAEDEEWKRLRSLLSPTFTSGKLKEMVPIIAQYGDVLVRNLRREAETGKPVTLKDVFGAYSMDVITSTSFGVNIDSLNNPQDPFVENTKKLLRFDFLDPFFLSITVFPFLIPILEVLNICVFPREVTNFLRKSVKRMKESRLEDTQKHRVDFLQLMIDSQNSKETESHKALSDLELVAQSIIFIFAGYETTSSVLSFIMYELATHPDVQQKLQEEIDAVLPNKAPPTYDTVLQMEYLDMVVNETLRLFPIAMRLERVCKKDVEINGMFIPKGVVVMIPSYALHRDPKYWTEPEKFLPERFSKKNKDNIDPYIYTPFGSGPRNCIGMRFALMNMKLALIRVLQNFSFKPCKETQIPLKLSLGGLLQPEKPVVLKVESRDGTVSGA

For the molecule `CC[C@H](C)[C@@H]([C@@H](CC(=O)N1CCC[C@H]1[C@H](OC)[C@@H](C)C(=O)N[C@@H](Cc1ccccc1)c1nccs1)OC)N(C)C(=O)[C@@H](NC(=O)C(C)(C)N)C(C)C` [PF-06380101, auristatin-0101] (H-[Aib]V[Dil][Dolaproine]-Doe), on CYP3A4, the “impact of fluconazole co-administration on overall exposure” value is reported as “did not have a notable impact”.

B1: hu6M024: humanized anti-PTK7 mAb (IgG1); total antibody = conjugated or unconjugated mAb (antibody, chains of the INN, looked up, V domains shown)
VH: QVQLVQSGPEVKKPGASVKVSCKASGYTFTDYAVHWVRQAPGKRLEWIGVISTYNDYTYNNQDFKGRVTMTRDTSASTAYMELSRLRSEDTAVYYCARGNSYFYALDYWGQGTSVTVSS
VL: EIVLTQSPATLSLSPGERATLSCRASESVDSYGKSFMHWYQQKPGQAPRLLIYRASNLESGIPARFSGSGSGTDFTLTISSLEPEDFAVYYCQQSNEDPWTFGGGTKLEIK
For the molecule B1, the “systemic exposure (AUCtau, Cmax) versus dose” value in data set [1] is given as “generally increased in a dose-related manner”. Further, the “impact of fluconazole co-administration on overall exposure” value with CYP3A4 is recorded as “did not have a notable impact”.
